“And” between values parts separate entries of the source, which are not always exact repeats. Equal values may be shown once. Records with an inconclusive call do not appear. The source made the active and inactive calls.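 How the source made its calls: active means rising curve reaching 40% of the stimulating control's effect at or below the top valid tested dose; inconclusive means flat curve between 30 and 70% of control, or poor fit; inactive means falling curves and all the rest.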

Consider 33 compounds from PubChem BioAssay AID588810 (Broad Institute, 2011).

Chain of Scavenger receptor class B member 1 (Mus musculus) (Q61009 whole entry, looked up): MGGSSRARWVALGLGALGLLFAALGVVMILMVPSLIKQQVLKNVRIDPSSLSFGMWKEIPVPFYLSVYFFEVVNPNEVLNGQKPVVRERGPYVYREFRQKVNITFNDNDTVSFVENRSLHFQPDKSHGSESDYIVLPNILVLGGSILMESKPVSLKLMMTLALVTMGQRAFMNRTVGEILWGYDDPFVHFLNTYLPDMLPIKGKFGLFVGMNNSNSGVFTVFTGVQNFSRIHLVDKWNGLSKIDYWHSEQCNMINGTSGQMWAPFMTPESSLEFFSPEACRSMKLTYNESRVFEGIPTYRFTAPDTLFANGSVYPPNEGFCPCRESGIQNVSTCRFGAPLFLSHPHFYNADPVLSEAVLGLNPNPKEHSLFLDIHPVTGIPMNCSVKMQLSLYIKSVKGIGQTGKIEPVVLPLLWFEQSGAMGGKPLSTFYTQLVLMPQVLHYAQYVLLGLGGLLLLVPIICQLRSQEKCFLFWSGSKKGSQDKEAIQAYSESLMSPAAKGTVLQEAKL

The test has as its target Scavenger receptor class B member 1 (Mus musculus) (UniProt Q61009). The experiment in a line: enhancers of HDL binding to SR-BI, dose response, orthogonal assay for SR-BI HDL uptake inhibitor project, ldlA[mSR-BI] cells, Alexa488-HDL, powder samples, set 2 (AID 588810). The settings on record: ldlA[mSR-BI] CHO cells, Alexa488-HDL binding fluorescence, 3 h. Put shortly: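 Benchmarks: BLT-1 at 1 µM as positive control; system: mouse SR-BI-expressing ldlA CHO cells; buffer or medium: F12, 0.5% BSA, 25 mM HEPES pH 7.4; signal: bottom-read fluorescence after two PBS washes; compound dosing: dose series of compound; schedule: cells seeded one day ahead, 3 h HDL-compound exposure at 37 °C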
For the compound `CCC(=O)N1CCc2cc(-c3csc(NCc4cc(OC)cc(OC)c4)n3)ccc21`, the AC40 is 912 nM.

With `CC(C(=O)NC1CCCC1)N(C(=O)Cn1nnc(-c2ccc3c(c2)OCO3)n1)C1CCCCC1` (stereo not drawn), the AC40 was 214 nM.

`COc1ccc(-c2nnn(CC(=O)N(C3CCCCC3)C(C)C(=O)NC3CCCC3)n2)cc1OC` (stereo not drawn): the AC40 is 437 nM.

Turning to `COc1ccc(-c2nnn(CC(=O)N(CC(=O)NC3CCCC3)C3CCCCC3)n2)cc1OC`, the AC40 is 231 nM.

Consider `Cc1ccc2oc(-c3cccc(NC(=O)c4cc(-n5cnnc5)ccc4Cl)c3)nc2c1`, for which the AC40 is > 80000 nM (inactive).

Take `CCC(=O)n1ccc2cc(-c3csc(NC(=O)c4cc(OC)cc(OC)c4)n3)ccc21`: the AC40 is 672 nM.

With `CCC(=O)N1CCc2cc(-c3csc(NC(=O)c4cccc(OC)c4)n3)ccc21`, the AC40 was 454 nM.

Turning to `O=C(CN(C(=O)Cn1nnc(-c2ccc3c(c2)OCO3)n1)C1CCCCC1)NC1CCCC1`, the AC40 was 337 nM.

Regarding `C[C@@H](C(=O)NC1CCCC1)N(C(=O)Cn1nnc(-c2ccc3c(c2)OCO3)n1)C1CCCCC1`, the AC40 was 4690 nM.

Take `CCC(=O)N1CCc2cc(-c3csc(NC(=O)c4cccc(OC(F)(F)F)c4)n3)ccc21`: the AC40 is 943 nM.

As to `COC(=O)N1CCc2cc(-c3csc(NC(=O)c4cc(OC)cc(OC)c4)n3)ccc21`, the AC40 is 324 nM.

For `C[C@@H]1CN([C@H](C)CO)C(=O)c2cc(NC(=O)Cc3cn(C)c4ccccc34)ccc2O[C@H]1CN(C)S(=O)(=O)c1ccc(Cl)cc1`, the AC40 is 73.3 nM.

For the compound `COc1cc(OC)cc(C(=O)Nc2nc(-c3ccc4c(c3)CCN4C(=O)CN(C)C)cs2)c1`, the AC40 was 232 nM.

`CCC(=O)Nc1ccc(-c2csc(NC(=O)c3cccc(OC)c3)n2)cc1`: the AC40 is 347 nM.

For the compound `CCC(=O)N1CCc2cc(-c3csc(NC(=O)c4cc5ccccc5o4)n3)ccc21`, the AC40 was 1580 nM.

As for `CCNC(=O)N1CCc2cc(-c3csc(NC(=O)c4cc(OC)cc(OC)c4)n3)ccc21`, the AC40 is 12.7 nM.

As to `COc1c(NC(=O)C(=O)c2ccc(OCCN3CCOCC3)c3ccccc23)cc(C(C)(C)C)cc1NS(C)(=O)=O`, the AC40 was 1640 nM.

For the compound `CCC(=O)N1CC(C)(C)c2cc(-c3csc(NC(=O)c4ccco4)n3)ccc21`, the AC40 was 57.1 nM.

In the case of `COc1ccc(-c2nnn(CC(=O)N(CC(=O)N3CCCCC3)C3CCCCC3)n2)cc1OC`, the AC40 is 11800 nM.

Turning to `COc1ccc(-c2nnn(CC(=O)N(CC(=O)N(C)C3CCCC3)C3CCCCC3)n2)cc1OC`, the AC40 was 4950 nM.

In the case of `C[C@H](C(=O)NC1CCCC1)N(C(=O)Cn1nnc(-c2ccc3c(c2)OCO3)n1)C1CCCCC1`, the AC40 was 169 nM.

For `COc1ccc(-c2nc(CC(=O)N(C3CCCCC3)C(C)C(=O)NC3CCCC3)co2)cc1OC` (stereo not drawn), the AC40 was 1360 nM.

In the case of `COCC(=O)N1CCc2cc(-c3csc(NC(=O)c4cc(OC)cc(OC)c4)n3)ccc21`, the AC40 is 21.8 nM.

In the case of `CCC(=O)N1CCc2cc(-c3csc(NC(=O)c4cc(OC)cc(OC)c4)n3)ccc21`, the AC40 was 382 nM.

Turning to `CCC(=O)N1CCc2cc(-c3csc(NC(=O)c4cc(OC)c(OC)c(OC)c4)n3)ccc21`, the AC40 is 22.2 nM.

As for `COc1ccc(-c2cc(CC(=O)N(C3CCCCC3)C(C)C(=O)NC3CCCC3)no2)cc1OC` (stereo not drawn), the AC40 is 145 nM.

For the compound `CC(=O)N1CCc2cc(-c3nc(NC(=O)c4cccc(OC(F)(F)F)c4)sc3C)ccc21`, the AC40 is 488 nM.

For `COc1cc(OC)cc(C(=O)Nc2nc(-c3ccc4c(c3)CCN4C(C)=O)cs2)c1`, the AC40 is 371 nM.

Take `O=C(Nc1nc(-c2ccc3c(c2)CCN3)cs1)c1ccco1`: the AC40 was 295 nM.

Turning to `CCC(=O)N1CCc2cc(-c3csc(NC(=O)c4ccco4)n3)ccc21`, the AC40 is 312 nM and 2270 nM.

Regarding `CCC(=O)N1CC(C)(C)c2cc(-c3csc(NC(=O)c4cc(OC)cc(OC)c4)n3)ccc21`, the AC40 was 6.07 nM.

In the case of `COc1cc(OC)cc(C(=O)Nc2nc(-c3ccc4c(c3)CCN4C(=O)OC(C)(C)C)cs2)c1`, the AC40 was 24.5 nM.

As to `CCC(=O)N1CCc2cc(-c3csc(NC(=O)c4ccc(F)c(OC)c4)n3)ccc21`, the AC40 was 358 nM.
